We go through 40 compounds from ChEMBL document CHEMBL3272140, “Structure and antitumor activity relationship of 2-arylidene-4-cyclopentene-1, 3-diones and 2-arylideneindan-1, 3-diones” (J Med Chem, 1976).

In series [1] the test system is Sarcoma-180. The series can be described thus: Antitumor activity against mouse ascites Sarcoma 180 cells allografted in ddN mouse assessed as percentage of total packed cell volume ratio at 10 mg/kg/day for 5 days administered 24 hrs after tumor inoculation measured 7th day after tumor inoculation. In kind it is functional. The procedure, abridged:
(§1)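 Compound given by injection once daily for 5 days, beginning 24 h after S-180 tumor inoculation. Antitumor activity was scored from the total packed cell volume ratio (TPCV %) on day 7 after inoculation.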

The test system of series [2] is Sarcoma-180. Briefly: Antitumor activity against mouse ascites Sarcoma 180 cells allografted in ddN mouse assessed as percentage of total packed cell volume ratio at 100 mg/kg/day for 5 days administered 24 hrs after tumor inoculation measured 7th day after tumor inoculation. In kind it is functional. The procedure, abridged:
as §1

The next series has as its system Mus musculus. The series can be described thus: Toxicity in mouse ascites sarcoma 180 cells allografted ddN mouse at 3 mg/kg/day for 5 days administered 24 hrs after tumor inoculation measured 7th day after tumor inoculation. In kind it is organism-based. The note with it: in vivo.
The subject of series [3] is Sarcoma-180. The series can be described thus: Antitumor activity against mouse ascites Sarcoma 180 cells allografted in ddN mouse assessed as percentage of total packed cell volume ratio at 3 mg/kg/day for 5 days administered 24 hrs after tumor inoculation measured 7th day after tumor inoculation. The format is functional. The procedure, abridged: as §1

In the case of `COc1cc(C=C2C(=O)C=CC2=O)cc(OC)c1OCc1ccccc1`, the Activity in the series on Sarcoma-180 [1] was 11%. As to `COc1cc(C=C2C(=O)c3ccccc3C2=O)cc(OC)c1OC`, the Activity with Sarcoma-180 [2] turned out to be 41%.

As for `COc1cc(/C=C2\CC/C(=C\c3ccc(OCc4ccccc4)c(OC)c3)C2=O)ccc1OCc1ccccc1`, the Activity with Sarcoma-180 [2] is reported as 66%.

On to `COc1cc(C=C2C(=O)C=CC2=O)cc(OC)c1OC`, for which the Activity with Sarcoma-180 [1] was determined as 0%.

For `COc1ccc(C=C2C(=O)C=CC2=O)cc1OC`, the Activity in the series with Sarcoma-180 [1] is on record as 0%. As for `COc1ccc(C=C2C(=O)c3ccccc3C2=O)cc1OC`, the Activity with Sarcoma-180 [2] was determined as 41%. Take `COc1cc(C=C2C(=O)c3ccccc3C2=O)cc(OC)c1OCc1ccccc1`: the Activity in the series on Sarcoma-180 [2] was 66%. Consider `COc1cc(/C=C2\CCC/C(=C\c3cc(OC)c(O)c(OC)c3)C2=O)cc(OC)c1O`, for which the Activity in the series on Sarcoma-180 [2] is reported as 66%. On the same count and under the same terms, the value for `O=C1C(=C/C=C/c2ccccc2)C(=O)c2ccccc21` was 66%. With `COc1ccc(C=C2C(=O)C=CC2=O)cc1`, the Activity with Sarcoma-180 [1] turned out to be 0%. With `COc1cc(/C=C2\CC(C)C/C(=C\c3ccc(OCc4ccccc4)c(OC)c3)C2=O)ccc1OCc1ccccc1` (stereo not given), the Activity in the series with Sarcoma-180 [2] came out at 66%.

On to `O=C1C=CC(=O)C1=C/C=C/c1ccccc1`, for which the Activity with Sarcoma-180 [1] was determined as 0%. As to `COc1cc(C=C2C(=O)c3ccccc3C2=O)cc(OC)c1O`, the Activity in the series with Sarcoma-180 [2] amounted to 11%. For the compound `O=C1C=CC(=O)C1`, in the series with Mus musculus, the Activity entry is “Toxic”. Turning to `COc1cc(/C=C2\CCC/C(=C\c3cc(OC)c(OCc4ccccc4)c(OC)c3)C2=O)cc(OC)c1OCc1ccccc1`, the Activity with Sarcoma-180 [2] is 66%. `COc1cc(/C=C2\CCC/C(=C\c3ccc(OCc4ccccc4)c(OC)c3)C2=O)ccc1OCc1ccccc1`: the Activity with Sarcoma-180 [2] amounted to 66%.

`COc1cc(/C=C2\CC/C(=C\c3ccc(O)c(OC)c3)C2=O)ccc1O`: the Activity in the series on Sarcoma-180 [2] came out at 66%.

Regarding `COc1ccc(C=C2C(=O)C=CC2=O)cc1O`, in the series with Sarcoma-180 [1], the Activity is recorded as 0%. With `COc1cc(C=C2C(=O)C=CC2=O)cc(OC)c1O`, the Activity in the series on Sarcoma-180 [1] amounted to 0%. Regarding `COc1cc(C=C2C(=O)C=CC2=O)ccc1OCc1ccccc1`, the Activity in the series with Sarcoma-180 [1] turned out to be 11%. As for `O=C1C=CC(=O)C1=Cc1ccc(O)cc1`, the Activity in the series with Sarcoma-180 [1] came to 0%. Consider `O=C1CC(=O)c2ccccc21`, for which, in the series with Sarcoma-180 [2], the Activity worked out at 11%. With `COc1cc(/C=C2\CC/C(=C\c3cc(OC)c(O)c(OC)c3)C2=O)cc(OC)c1O`, the Activity in the series on Sarcoma-180 [2] turned out to be 66%.

With `COc1ccc(C=C2C(=O)c3ccccc3C2=O)cc1`, the Activity in the series on Sarcoma-180 [2] is on record as 66%. For the compound `COc1cc(/C=C/C=C2C(=O)c3ccccc3C2=O)ccc1O`, the Activity in the series on Sarcoma-180 [2] was determined as 66%. As to `COc1cc(/C=C2\CC(C)C/C(=C\c3cc(OC)c(O)c(OC)c3)C2=O)cc(OC)c1O` (stereo not given), the Activity with Sarcoma-180 [2] came out at 66%. Same read-out and setting: for `COc1cc(C=C2C(=O)c3ccccc3C2=O)ccc1OCc1ccccc1` the value was 66%. `COc1cc(C=C2C(=O)C=CC2=O)ccc1O`: in the series on Sarcoma-180 [3], the Activity is 0%. As to `O=C1C(=Cc2ccc(O)cc2)C(=O)c2ccccc21`, the Activity with Sarcoma-180 [2] amounted to 66%.

For `COc1cc(/C=C2\CCC(C)/C(=C\c3ccc(O)c(OC)c3)C2=O)ccc1O` (stereo not given), in the series on Sarcoma-180 [2], the Activity was determined as 66%.

In the case of `COc1cc(/C=C2\CCC/C(=C\c3ccc(O)c(OC)c3)C2=O)ccc1O` [CYCLOVALONE], the Activity with Sarcoma-180 [2] is 66%. For the compound `COc1cc(C=C2C(=O)c3ccccc3C2=O)ccc1O`, the Activity in the series on Sarcoma-180 [2] is on record as 0%. As for `COc1cc(/C=C2\CC/C(=C\c3cc(OC)c(OCc4ccccc4)c(OC)c3)C2=O)cc(OC)c1OCc1ccccc1`, the Activity in the series with Sarcoma-180 [2] was 66%. The same measure, in the same setting: the value for `COc1cc(/C=C2\CC(C)C/C(=C\c3cc(OC)c(OCc4ccccc4)c(OC)c3)C2=O)cc(OC)c1OCc1ccccc1` (stereo not given) was 66%; that for `COc1cc(/C=C2\CC(C)C/C(=C\c3ccc(O)c(OC)c3)C2=O)ccc1O` (stereo not given) was 66%. As for `COc1cc(/C=C2\CCC(C)/C(=C\c3ccc(OCc4ccccc4)c(OC)c3)C2=O)ccc1OCc1ccccc1` (stereo not given), in the series with Sarcoma-180 [2], the Activity is 66%. As to `COc1cc(/C=C2\CCC(C)/C(=C\c3cc(OC)c(OC)c(OC)c3)C2=O)cc(OC)c1OC` (stereo not given), the Activity in the series on Sarcoma-180 [2] came out at 66%. On the same count and under the same terms, the value for `COc1ccc(C=C2C(=O)c3ccccc3C2=O)cc1O` was 41%; that for `COc1cc(/C=C2\CCC(C)/C(=C\c3cc(OC)c(OCc4ccccc4)c(OC)c3)C2=O)cc(OC)c1OCc1ccccc1` (stereo not given) was 66%; that for `COc1cc(/C=C2\CCC(C)/C(=C\c3cc(OC)c(O)c(OC)c3)C2=O)cc(OC)c1O` (stereo not given) was 66%.
